Screening data: PubChem, several laboratories
Compounds with a hit are over-represented: about 5.7% of the library has one in this group of screens.
Beta apoptosis: beta cell apoptosis inhibition | INS-1E cytokine-induced death, ATP luminescence, 48 h; percent of positive-control rescue, neutral wells zero | protection from apoptosis, % (no concentration beside the values) | 0.8% of 300,000 active | AID 435005;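 active = Every replicate reaches about 75%, or at least half do and their mean reaches it too, limit read from the data; inconclusive = At least half of replicates reach the limit but their mean does not; inactive = Under half of replicates reach the limit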;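 also: higher means more ATP so stronger rescue from cytokine killing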
Mdm2-MdmX inh: human Mdm2/MdmX binding inhibition. 3% of 330,000 active. inhibition, % at 8 µM. SaOS-2 split-luciferase Mdm2/MdmX complementation, luminescence. O15151+Q00987;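 active = inhibition of at least 50% at 8 µM in the primary screen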
Target sequence (O15151 whole entry, looked up): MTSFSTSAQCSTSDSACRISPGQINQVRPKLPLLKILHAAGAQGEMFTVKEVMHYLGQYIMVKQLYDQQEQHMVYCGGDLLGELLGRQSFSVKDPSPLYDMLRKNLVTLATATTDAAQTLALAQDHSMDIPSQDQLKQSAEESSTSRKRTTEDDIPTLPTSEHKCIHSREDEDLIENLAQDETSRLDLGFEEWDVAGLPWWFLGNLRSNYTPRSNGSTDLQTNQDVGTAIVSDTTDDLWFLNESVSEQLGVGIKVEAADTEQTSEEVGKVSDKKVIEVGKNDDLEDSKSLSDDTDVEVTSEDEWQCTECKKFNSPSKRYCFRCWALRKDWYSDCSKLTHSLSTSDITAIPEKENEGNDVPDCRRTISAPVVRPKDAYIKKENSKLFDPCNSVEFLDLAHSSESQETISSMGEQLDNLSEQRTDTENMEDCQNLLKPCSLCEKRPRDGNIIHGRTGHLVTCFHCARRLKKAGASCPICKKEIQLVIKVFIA
Target sequence (Q00987 whole entry, looked up): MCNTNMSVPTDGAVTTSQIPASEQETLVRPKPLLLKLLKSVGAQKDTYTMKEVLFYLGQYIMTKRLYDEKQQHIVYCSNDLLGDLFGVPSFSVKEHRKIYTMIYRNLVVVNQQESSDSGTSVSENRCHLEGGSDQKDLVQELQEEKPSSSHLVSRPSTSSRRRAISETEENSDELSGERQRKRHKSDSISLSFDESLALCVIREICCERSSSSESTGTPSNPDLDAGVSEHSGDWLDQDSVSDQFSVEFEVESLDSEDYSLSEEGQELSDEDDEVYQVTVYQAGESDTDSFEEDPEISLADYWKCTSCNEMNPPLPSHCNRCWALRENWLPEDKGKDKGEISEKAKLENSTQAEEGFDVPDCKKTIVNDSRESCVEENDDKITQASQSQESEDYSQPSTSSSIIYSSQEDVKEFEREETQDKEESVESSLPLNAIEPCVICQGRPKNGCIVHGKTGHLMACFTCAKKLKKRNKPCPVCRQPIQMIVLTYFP
CSC inhib: cancer stem cell inhibition; inhibition, % at 7.5 µM; 1.1% of 300,000 active; cancer stem cell-like cells viability, luminescence; in the data active = inhibition above about 75%; inconclusive = no clear call, values can overlap the other calls; tested in HMLE shEcad cells
SKKanGAS inh: blocks kanamycin growth of S. pyogenes SKKanGAS strain; BacTiter-Glo, 6 h; inhibition, % at 7.5 µM; 1.3% of 300,000 active; AID 1662;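 active = mean replicate score, as percent of positive control median, at least 50; inconclusive = mean below 50 but one replicate at or above 50; inactive = mean and every replicate below 50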;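 also: strain carries kanamycin resistance gene driven by streptokinase promoter and grows in 40 µg/ml kanamycin; loss of luminescence reflects streptokinase promoter inhibition or plain growth inhibition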
Calb FLC: C. albicans growth modulation with fluconazole; growth inhibition, % (test concentration not listed); 0.57% of 300,000 active; C. albicans CaCi-2 (fluconazole-resistant clinical isolate) + fluconazole, Alamar Blue growth, 48 h;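 active = growth inhibition above about 58% in most replicates, limit read from the data, passing the limit was not always enough; inconclusive = exactly half the replicates above a set limit; inactive = most replicates below a set limit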;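 also: all wells also contain fluconazole at 8 µg/ml as a sub-toxic cotreatment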
T cruzi inh: T. cruzi replication inhibition | T. cruzi beta-gal in NIH3T3, luminescence, 90 h | inhibition, % (concentration not given with the values) | 1.4% of 300,000 active | AID 1885;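 active = mean inhibition across valid replicates above about 55%, limit read from the data; inconclusive = mean below that limit but half or more replicates reach it; inactive = mean below it, under half of replicates reach it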;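 also: signal also drops with host cell toxicity which is not excluded here; higher percent means less beta-gal luminescence so fewer parasites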
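assay system = mouse NIH/3T3 fibroblasts infected with β-gal-expressing T. cruzi Tulahuen C4 | input = 5,000 NIH/3T3 host cells per well | buffer or medium = DMEM plus 2% FBS | timing = 3 h host attachment, then at least 90 h co-culture | measured by = GalScreen luminescence, 60 min | evaluation = luminescence reflecting intracellular parasite burden, expressed as percent inhibition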
Numbers stand for hits; i = inactive; ? = inconclusive; nt = not tested or not shown.

SMILES	Beta apoptosis	Mdm2-MdmX inh	CSC inhib	SKKanGAS inh	Calb FLC	T cruzi inh
CNc1oc(-c2ccc(Cl)cc2)nc1P(=O)(c1ccccc1)c1ccccc1	i	i	120	i	i	i
Fc1ccc(CNc2nc(-c3cccnc3)nc3ccccc23)cc1	i	i	i	i	i	56
CCc1ccc2oc(-c3ccc(OC)cc3)cc(=Nc3cccc(C(=O)O)c3)c2c1	i	i	i	i	i	i
Cn1c(=O)c2c(nc(SCC(=O)c3cccs3)n2Cc2ccc(F)cc2)n(C)c1=O	i	i	i	i	i	i
COc1cccc(N=Cc2c(O)c3ccccc3oc2=O)c1	i	i	i	i	i	i
Clc1ccc(-c2csc(Nc3ccccc3)[n+]2Cc2ccco2)c(Cl)c1	nt	nt	nt	78.7	i	i
O=C(c1ccc(S(=O)(=O)N2CCOCC2)cc1)N1CCc2ccccc21	i	i	i	i	i	i
COc1ccc(NC(=O)c2c(N)no[n+]2[O-])cc1	i	i	103	i	101	i
CCOC(=O)c1c(C)[nH]c(C2=NNC(=Nc3cccc(Cl)c3)SC2)c1C	i	i	i	i	i	i
COc1ccc(C(=O)NC(=S)N(Cc2ccccc2)Cc2ccccc2)cc1	i	i	i	96	i	i
COc1ccc(NS(=O)(=O)c2cccc(NC(=O)c3ccc(Cl)nc3)c2)cc1	107	i	i	i	i	i
CCN1CCCC1CNC(=O)c1cc(N)ccc1OC (configuration not stated)	nt	i	i	i	i	i
CC(C)(C)c1ccc(Oc2cccc(C3CC(=O)C(C4NCCc5ccccc54)C(=O)C3n3cncn3)c2)cc1 (configuration not stated)	nt	i	i	96	i	i
C/C(=N\Nc1ccc(Cl)c(C(=O)O)c1)c1ccc2c(c1)OCO2	i	i	i	i	i	i
Cc1ccccc1Cn1cc(NC(=O)c2cc3nc(-c4ccco4)cc(C(F)(F)F)n3n2)cn1	i	i	i	i	i	i
CCCCn1c2c(c(=N)c3c1CCC3)CCC2	i	i	i	nt	nt	nt
COc1ccc(Cn2nnnc2C(C(C)C)N(Cc2ccco2)Cc2cccs2)cc1 (configuration not stated)	i	i	77	i	i	i
Cc1cc(C)c(NC(=O)CN)c(C)c1	i	i	i	i	i	i
CCC(O)CC(C(=O)NNc1ccccc1)C(=O)NNc1ccccc1 (configuration not stated)	i	i	i	i	100	i
Cc1ccc(S(=O)(=O)N2CCOCC2)cc1NCC(=O)Nc1ccc(OC(F)(F)F)cc1	i	i	i	nt	nt	nt
Cc1ccc(SC/C(O)=C(\C#N)c2nc3ccccc3s2)cc1	i	i	i	77	88	i
C[C@H](CO)N1C[C@H](C)[C@@H](CN(C)C)Oc2c(NS(=O)(=O)c3ccc(F)cc3)cccc2C1=O	i	i	i	nt	nt	nt
Clc1ccc(N=c2ssnc2Cl)nc1	i	i	i	i	?	58
O=C(CCC(=O)Nc1cc(C(F)(F)F)ccc1Cl)N/N=C\c1cc([N+](=O)[O-])ccc1O	i	i	i	103	i	i
CCN1CCN(C(=O)N(c2ccccc2)c2ccccc2)CC1	i	i	i	i	i	i
SMILES	Beta apoptosis	Mdm2-MdmX inh	CSC inhib	SKKanGAS inh	Calb FLC	T cruzi inh
C=CCNC(=O)C1(c2ccccc2)CC1(Cl)Cl (configuration not stated)	i	i	i	i	i	i
O=C(NN=C1CCCC1)c1ccc(Cl)cc1	i	i	i	i	i	i
O=C(Nc1cccc(S(=O)(=O)N2CCOCC2)c1)[C@@H]1CCCN1S(=O)(=O)c1ccc(Cl)cc1	i	i	i	i	i	i
COc1ccc(NC(=O)CSc2nc(O)cc(=O)n2-c2ccc(OC)cc2)cc1	i	i	i	54	i	i
CC(C)(C)NC(=O)NC(=O)COC(=O)C1CCN(S(=O)(=O)c2cccs2)CC1	nt	i	nt	nt	nt	nt
Cc1nn(-c2ccccc2)c(C)c1/C=N/NC(=O)c1cc(-c2cccc3ccccc23)n[nH]1	i	i	i	51.0	i	i
O=C(NC1CCCCC1)NC1C2CC3CC(C2)CC1C3 (configuration not stated)	i	i	i	54	i	i
OC(CNCCC1C=Nc2ccccc21)Cn1c2ccc(Cl)cc2c2cc(Cl)ccc21 (configuration not stated)	100	nt	106	136	99	?
CNC(C)C(=O)NC(C(=O)N1CCCC1C(=O)Nc1ccc2ncccc2c1)C(C)C (configuration not stated)	i	i	i	nt	nt	nt
CCOc1ccc(OCC(O)CNC2CCN(Cc3ccccc3)CC2)cc1 (configuration not stated)	i	i	i	i	i	57
Cc1[nH]c2ccccc2c1/C=N/Nc1ccc([N+](=O)[O-])cc1S(=O)(=O)Nc1ccc(Cl)cc1	nt	i	i	102	i	i
CCOC(=O)N1CCC(n2c(SCC(=O)Nc3ccccc3OC)nc3ccccc3c2=O)CC1	nt	i	i	i	i	56.1
CCC(=O)NC(c1ccco1)c1cc(Cl)c2cccnc2c1O (configuration not stated)	i	i	i	i	90	63
CSc1ccccc1NC(=O)CN(C)CC(=O)NCC(=O)Nc1ccc(F)cc1	i	i	i	i	i	i
Cc1nnc(SCC2=C(C(=O)O)N3C(=O)C(NC(=O)Cn4nc(C(F)F)c(Cl)c4C)C3SC2)s1 (configuration not stated)	i	i	i	96	i	i
Cc1onc(-c2ccccc2)c1C(=O)OCC(=O)N1CCN(c2ccccc2)CC1	i	i	i	i	i	i
COc1ccc(Cn2c(-c3ccc(C)cc3)nc3c(c(=O)c4ccccc4n3C)c2=O)cc1	nt	i	i	i	i	i
CCCCCCCCOC(=O)C[N+](C)(C)C/C=C(/C)Cl	i	i	i	i	i	i
Cc1cc2n(n1)C(c1c[nH]c3ccccc13)Nc1ccccc1-2 (configuration not stated)	i	i	i	63	i	i
O=c1c2c3c(sc2nc(NCCO)n1-c1ccccc1)CCCC3	nt	i	i	i	i	i
COc1ccc(CC(=O)NNC2=Nc3cccc4cccc2c34)cc1OC	i	i	i	i	i	i
CCN(CC(=O)Nc1c(F)cccc1F)C(=O)C1CCN(S(=O)(=O)c2ccc(C)cc2C)CC1	i	i	i	i	i	i
CC(C)=CCCC(C)CN(C)CCc1ccccn1 (configuration not stated)	i	i	i	i	i	63
O=c1c2cc(N3CCOCC3)ccc2[nH]c(=S)n1CCc1ccccc1	i	i	i	84	i	i
COc1ccc(S(=O)(=O)NCC(c2cccnc2)N2CCN(Cc3ccccc3)CC2)cc1C (configuration not stated)	i	i	i	i	i	57.0
O=C(Cn1cncn1)N/N=C/c1cc([N+](=O)[O-])ccc1O	i	i	i	i	i	i
